ChEMBL document CHEMBL5346918, “Design, synthesis and biological evaluation of Nucleosidic CD99 inhibitors that selectively reduce Ewing sarcoma viability” (Eur J Med Chem, 2023)
pIC50: −log10 of the molar value.

Columns and labels:
Format in all cases: functional
SAOS-2 = test: Cytotoxicity against human SAOS-2 cells assessed as reduction in cell viability incubated for 48 hrs by CellTiter-Blue reagent based […] assay; conditions: SAOS-2, 48 h
Outline: (§1)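 Cells seeded and grown to 60–80% confluency (usually 18–24 h), then treated 48 h with a range of concentrations prepared in each line's medium. CellTiter-Blue reagent added at the end of treatment and incubated 3–5 h at 37 °C, 5% CO₂. Fluorescence read at 560 nm excitation and 590 nm emission. IC50 from nonlinear regression, log(inhibitor) vs. normalized response.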

TC-32 = test: Cytotoxicity against human TC-32 cells assessed as reduction in cell viability incubated for 48 hrs by CellTiter-Blue reagent based […] assay; conditions: TC-32, 48 h; outline: as §1
[1] = Cytotoxicity against human A4573 cells assessed as reduction in cell viability incubated for 48 hrs by CellTiter-Blue reagent based […] assay; conditions: A4573, 48 h; outline: as §1
[2] = Cytotoxicity against human TC71 cells assessed as reduction in cell viability incubated for 48 hrs by CellTiter-Blue reagent based […] assay; conditions: TC-71, 48 h; outline: as §1
U2OS = test: Cytotoxicity against human U2OS cells assessed as reduction in cell viability incubated for 48 hrs by CellTiter-Blue reagent based […] assay; outline: as §1

## Nc1nc(-c2ccncc2)nc2c1ncn2[C@@H]1O[C@H](CO)[C@@H](O)[C@@H]1F
SAOS-2
  pIC50: ≤ 4.30
TC-32
  pIC50: ≤ 4.30
[1]
  pIC50: ≤ 4.30
[2]
  pIC50: ≤ 4.30
U2OS
  pIC50: ≤ 4.30

## Nc1ncnc2c1ncn2[C@@H]1O[C@H](C(=O)O)[C@@H](O)[C@H]1F
SAOS-2
  pIC50: ≤ 4.30
TC-32
  pIC50: ≤ 4.30
[1]
  pIC50: ≤ 4.30
[2]
  pIC50: ≤ 4.30
U2OS
  pIC50: ≤ 4.30

## Nc1ncnc2c1ncn2[C@@H]1C[C@@H](O)[C@H](C(=O)O)O1
SAOS-2
  pIC50: ≤ 4.30
TC-32
  pIC50: ≤ 4.30
[1]
  pIC50: ≤ 4.30
[2]
  pIC50: ≤ 4.30
U2OS
  pIC50: ≤ 4.30

## Nc1nc(Cl)nc2c1ncn2[C@@H]1O[C@H](COc2cc(C(=O)O)cc(C(=O)O)c2)[C@@H](O)[C@@H]1F
SAOS-2
  pIC50: 4.06
TC-32
  pIC50: ≤ 4.00
[2]
  pIC50: 4.01
U2OS
  pIC50: ≤ 4.00

## Nc1ncnc2c1ncn2[C@H]1C[C@H](O)[C@@H](C(=O)O)O1
SAOS-2
  pIC50: ≤ 4.30
TC-32
  pIC50: ≤ 4.30
[1]
  pIC50: ≤ 4.30
[2]
  pIC50: ≤ 4.30
U2OS
  pIC50: ≤ 4.30

## Nc1ncnc2c1ncn2[C@@H]1O[C@H](CN2CCOCC2)[C@@H](O)[C@H]1F
SAOS-2
  pIC50: ≤ 4.30
TC-32
  pIC50: ≤ 4.30
[1]
  pIC50: ≤ 4.30
[2]
  pIC50: ≤ 4.30
U2OS
  pIC50: ≤ 4.30

## Nc1nc(-c2ccoc2)nc2c1ncn2[C@@H]1O[C@H](CO)[C@@H](O)[C@@H]1F
SAOS-2
  pIC50: ≤ 4.30
TC-32
  pIC50: ≤ 4.30
[1]
  pIC50: ≤ 4.30
[2]
  pIC50: ≤ 4.30
U2OS
  pIC50: ≤ 4.30

## Nc1nc(Cl)nc2c1ncn2[C@@H]1O[C@H](CN2CCOCC2)[C@@H](O)[C@@H]1F
SAOS-2
  pIC50: ≤ 4.00
TC-32
  pIC50: ≤ 4.00
[2]
  pIC50: ≤ 4.00
U2OS
  pIC50: ≤ 4.00

## Nc1ncnc2c1ncn2[C@@H]1C[C@@H](O)[C@H](CN2CCOCC2)O1
SAOS-2
  pIC50: ≤ 4.30
TC-32
  pIC50: ≤ 4.30
[1]
  pIC50: ≤ 4.30
[2]
  pIC50: ≤ 4.30
U2OS
  pIC50: ≤ 4.30

## CS(=O)(=O)C[C@H]1O[C@@H](n2cnc3c(N)nc(Cl)nc32)C[C@@H]1O
SAOS-2
  pIC50: ≤ 4.30
TC-32
  pIC50: ≤ 4.30
[1]
  pIC50: ≤ 4.30
[2]
  pIC50: 4.44
U2OS
  pIC50: ≤ 4.30

## Nc1nc(-c2ccoc2)nc2c1ncn2[C@H]1C[C@H](O)[C@@H](CO)O1
SAOS-2
  pIC50: 3.77
TC-32
  pIC50: 4.26
[1]
  pIC50: 4.11
[2]
  pIC50: 4.17
U2OS
  pIC50: 3.70

## C=C1O[C@@H](n2cnc3c(N)nc(N4CCOCC4)nc32)[C@@H](F)[C@@H]1O
SAOS-2
  pIC50: 4.01
TC-32
  pIC50: 4.01
[2]
  pIC50: ≤ 4.00
U2OS
  pIC50: 4.17

## Nc1nc(-c2ccsc2)nc2c1ncn2[C@H]1C[C@H](O)[C@@H](CO)O1
SAOS-2
  pIC50: ≤ 4.30
TC-32
  pIC50: ≤ 4.30
[1]
  pIC50: ≤ 4.30
[2]
  pIC50: ≤ 4.30
U2OS
  pIC50: ≤ 4.30

## Nc1ncnc2c1ncn2[C@H]1C[C@H](O)[C@@H](CN2CCOCC2)O1
SAOS-2
  pIC50: ≤ 4.30
TC-32
  pIC50: ≤ 4.30
[1]
  pIC50: ≤ 4.30
[2]
  pIC50: ≤ 4.30
U2OS
  pIC50: ≤ 4.30

## Nc1nc(-c2ccsc2)nc2c1ncn2[C@@H]1O[C@H](CO)[C@@H](O)[C@@H]1F
SAOS-2
  pIC50: ≤ 4.30
TC-32
  pIC50: ≤ 4.30
[1]
  pIC50: ≤ 4.30
[2]
  pIC50: ≤ 4.30
U2OS
  pIC50: ≤ 4.30

## Nc1ncnc2c1ncn2[C@@H]1O[C@H](C(=O)O)[C@@H](O)[C@@H]1F
SAOS-2
  pIC50: ≤ 4.30
TC-32
  pIC50: ≤ 4.30
[1]
  pIC50: ≤ 4.30
[2]
  pIC50: ≤ 4.30
U2OS
  pIC50: ≤ 4.30

## Nc1nc(Cl)nc2c1ncn2[C@H]1C[C@H](O)[C@@H](CN2CCOCC2)O1
SAOS-2
  pIC50: 4.01
TC-32
  pIC50: ≤ 4.00
[2]
  pIC50: ≤ 4.00
U2OS
  pIC50: ≤ 4.00

## Nc1nc(Cl)nc2c1ncn2[C@H]1C[C@H](O)[C@@H](COc2cc(C(=O)O)cc(C(=O)O)c2)O1
SAOS-2
  pIC50: ≤ 4.00
TC-32
  pIC50: ≤ 4.00
[2]
  pIC50: ≤ 4.00
U2OS
  pIC50: ≤ 4.00

## Nc1nc(-c2ccncc2)nc2c1ncn2[C@H]1C[C@H](O)[C@@H](CO)O1
SAOS-2
  pIC50: ≤ 4.30
TC-32
  pIC50: ≤ 4.30
[1]
  pIC50: ≤ 4.30
[2]
  pIC50: ≤ 4.30
U2OS
  pIC50: ≤ 4.30

## Nc1nc(N2CCOCC2)nc2c1ncn2[C@@H]1O[C@H](CN2CCOCC2)[C@@H](O)[C@@H]1F
SAOS-2
  pIC50: ≤ 4.00
TC-32
  pIC50: ≤ 4.00
[2]
  pIC50: ≤ 4.00
U2OS
  pIC50: ≤ 4.00
